Source: PubChem BioAssay
An excerpt weighted towards active compounds, which were near 2.5% of everything screened.
SIRT5 inh: inhibitors of human sirtuin-5 desuccinylase. inhibition, % at 15 µM. 1.1% of 330,000 active. Q9NXA8. AID 652115. Purified SirT5, succinyl-peptide AMC, trypsin-coupled fluorescence; in the data active = inhibition above about 15%; inconclusive = no clear call, values can overlap the other calls
E-sel inducer: induces E-selectin expression in human endothelial cells; HUVEC E-selectin immunofluorescence imaging; normalized: neutral wells 0, TNF-alpha wells 100; activation, % at 7.58 µM; P16581; AID 686992; 0.37% of 260,000 active;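 active = mean E-selectin-positive cell signal at least 10% of the positive control, reached in at least 60% of replicates, without over 20% cell loss; inconclusive = no rule given, readout overlaps actives, possibly toxicity-flagged; inactive = the rest, including those meeting only one limit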
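System: HUVEC / Compound: single concentration / Signal: immunofluorescence imaging / Read-out: percent E-selectin-positive cells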
DENV2 CPE: DENV2-induced cell death inhibition; AID 651640; CPE inhibition, % at 9.99 µM; DENV2-infected cells, cytopathic effect rescue, plate reader; 1.7% of 350,000 active; in the data active = CPE inhibition above about 20%, passing the limit was not always enough; inconclusive = no clear call, values can overlap the other calls; tested in BHK-21 cells;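 note: 0% = median of neutral control wells and 100% = median of positive control wells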
PglD DTNB: PglD (C. jejuni) enzyme inhibition | 0.098% of 360,000 active | inhibition, % at 12.5 µM | purified PglD enzyme, DTNB colorimetric CoA detection; in the data active = inhibition above about 16%, passing the limit was not always enough; inconclusive = no clear call, values can overlap the other calls
ERAP1 HTS inh: blocks human ERAP1 aminopeptidase activity; Q9NZ08; recombinant ERAP1, Leu-AMC fluorescence, 60 min; inhibition, % at 10.7 µM; 0.15% of 340,000 active;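 active = mean replicate inhibition of at least 30%, or all replicates individually reaching that 30% level; inactive = mean below 30% and not every replicate reaching it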;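 note: 0% = neutral control wells and 100% = L-leucinethiol positive control wells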
* hit, by the source's call; ? = inconclusive; / = not tested or not shown; ! = a repeat was not active.

SMILES | SIRT5 inh | E-sel inducer | DENV2 CPE | PglD DTNB | ERAP1 HTS inh
C[C@@H]1CN([C@@H](C)CO)C(=O)Cc2cc(NS(=O)(=O)c3ccc(Cl)cc3)ccc2O[C@H]1CN(C)C(=O)NC1CCCCC1 | 1 | 0 | -14 | -1 | -2
Cc1ccc(S(=O)(=O)N(C)C[C@H]2OCCCC[C@@H](C)Oc3ccc(NS(=O)(=O)c4c(C)noc4C)cc3C(=O)N([C@@H](C)CO)C[C@@H]2C)cc1 | 17* | / | 29* | 1 | -3
C[C@@H]1CN([C@H](C)CO)C(=O)c2cc(NC(=O)CCC(F)(F)F)ccc2O[C@H]1CN(C)Cc1ccc(C(F)(F)F)cc1 | 4 | -21 | ? | -1 | -1
CO[C@H]1CN(C)C(=O)c2ccc(NC(=O)NC(C)C)cc2OC[C@H](C)N(Cc2ccccc2)C[C@H]1C | 23* | 0 | 0 | -3 | -5
CCCN1CCN(CCCNC(=O)c2cc3c(s2)-c2ccccc2OC3)CC1 | -128 | 1 | 6 | 0 | 18
O=C(CCN1C(=O)S/C(=C/c2ccccc2)C1=O)Nc1ccc(C(=O)O)c(O)c1 | 4 | / | 5 | 6 | -1
CN(C)CC(=O)N1[C@H](CO)[C@@H](c2ccccc2)C12CN(C(=O)C1CCCC1)C2 | 19* | 0 | 51* | / | 1
CCOc1ccc(/C=C2\SC(=O)N(CCNC(=O)CN3C(=O)NC4(CCCC4)C3=O)C2=O)cc1OC | -4 | 0 | 56* | 1 | -1
CC(=O)N1[C@@H](CO)[C@@H](c2ccc(C3=CCCC3)cc2)C12CN(C(=O)NC(C)C)C2 | -1 | 0 | 41* | / | 1
CCN(CC)C(=O)C(C)N(C#N)c1nc(SC)nc(N(C)C)n1 (stereo unspecified) | / | / | / | -4 | /
Cc1ccc(S(=O)(=O)NCC[C@@H]2CC[C@H](NC(=O)c3cnccn3)[C@@H](CO)O2)cc1 | 3 | -2 | ? | 0 | 0
CN1C[C@H]2[C@@H](c3ccccc31)[C@H](CO)N2C(=O)c1ccccn1 | -2 | 0 | 28* | 1 | 2
OC1(c2ccccn2)COc2ccccc2O1 (stereo unspecified) | / | 0 | 1 | 1 | 0
COc1ccccc1NC(=O)c1ccc(S(=O)(=O)N2CCC(C)CC2)cc1 | -2 | / | 5 | -7 | -1
CC(=O)Nc1cc(-c2ccccc2F)cn2c(-c3ccccc3)cnc12 | -1 | 0 | -3 | -1 | -5
Cc1noc(C)c1S(=O)(=O)N(C)C[C@H]1Oc2ccc(NC(=O)Nc3ccc(F)cc3)cc2CC(=O)N([C@H](C)CO)C[C@H]1C | 3 | 5 | -2 | 3 | 3
COCC(=O)N1C[C@@H](C)[C@@H](OC)CN(C)C(=O)c2cc(NC(=O)c3ccc(OC)cc3)ccc2OC[C@H]1C | -3 | 0 | 34* | -2 | 2
O=C(NCC1CC1)c1cccs1 | 4 | 0 | -2 | / | -7
C[C@H]1CN([C@@H](C)CO)C(=O)c2ccccc2-c2ccccc2CO[C@H]1CN(C)Cc1ccc(F)cc1 | 23* | 0 | 0 | 4 | 0
CCOc1ccc(S(=O)(=O)Nc2ccc(C(=O)NCC(c3ccccc3)N(C)C)cc2)cc1 (stereo unspecified) | 1 | 0 | -1 | -1 | -2
COCCN=C1N[C@@H](c2ccccc2)C(C(=O)OC)=C(C)N1Cc1ccccc1 | -1 | 0 | -5 | -2 | -2
C[C@H]1CN([C@@H](C)CO)C(=O)c2cc(NC(=O)CCCN(C)C)ccc2O[C@H]1CN(C)Cc1ccc(C(F)(F)F)cc1 | -3 | 42* | 4 | 1 | 4
C[C@H](CO)N1C[C@H](C)[C@H](CN(C)S(=O)(=O)c2ccc(Cl)cc2)OCc2cnnn2CCCC1=O | 15*! | 0 | -8 | -2 | -2
CNC[C@H]1Oc2ccc(NC(=O)CCN3CCOCC3)cc2C(=O)N([C@H](C)CO)C[C@@H]1C | -2 | 0 | 27* | 0 | 1
CN(C[C@@H]1[C@@H](c2ccccc2)[C@H](CO)N1CC1CC1)C(=O)c1ccccc1 | 5 | 0 | -10 | 2 | 1
SMILES | SIRT5 inh | E-sel inducer | DENV2 CPE | PglD DTNB | ERAP1 HTS inh
O=C(C[C@H]1CC[C@@H](NS(=O)(=O)c2ccc(F)cc2)[C@@H](CO)O1)N1CCC(Cc2ccccc2)CC1 | -1 | 0 | 0 | 1 | 0
CCCNC(=O)Nc1ccc2c(c1)C(=O)N(C)C[C@H](OC)[C@H](C)CN(Cc1cncnc1)[C@H](C)CO2 | -2 | 0 | 53* | 2 | -1
ClC(Cl)(Cl)C1=NCc2nnn(Cc3ccccc3)c2N1 | / | 0 | 0 | -4 | 1
CC(=O)c1ccccc1NC(=O)COC(=O)/C=C/c1ccc(OC(F)F)cc1 | -6 | / | -3 | -2 | 9
C[C@@H]1CN([C@@H](C)CO)C(=O)c2cccc(NC(=O)Nc3cccc4ccccc34)c2O[C@@H]1CN(C)Cc1ccc2c(c1)OCO2 | -4 | 0 | 20 | / | /
O=C(COC(=O)CC1CC2CCC1C2)Nc1ccc(F)cc1 (stereo unspecified) | 112* | 1 | 0 | / | 4
O=C(C[C@@H]1C=C[C@@H](NC(=O)Cc2ccccn2)[C@H](CO)O1)NCCCN1CCOCC1 | 4 | 0 | 38* | 2 | 2
Cc1nn(C)cc1NC(=O)C[C@H]1CC[C@H]2[C@H](COc3ccc(NC(=O)c4cccc(F)c4)cc3C(=O)N2C)O1 | 3 | 0 | -3 | 4 | 0
COc1cc(NC(=O)Cc2ccc([N+](=O)[O-])cc2)c(C(=O)O)cc1OC | 20* | 9 | 3 | / | 3
CC=Cc1ccc2n(c1=O)C[C@H]1[C@H](CO)[C@@H](C(=O)Nc3nccs3)N(C(=O)CC)[C@@H]21 (mixture of isomers) | -1 | 0 | 58* | -5 | 0
COc1ccccc1S(=O)(=O)N(C)C[C@@H]1Oc2cc(C#CCC3CCCC3)ccc2S(=O)(=O)N([C@@H](C)CO)C[C@H]1C | 12 | 0 | 0 | 2 | 0
CC(=O)N1c2ccccc2[C@H](C)[C@H]1C | / | 0 | 70* | -1 | 4
C[C@@H]1CN([C@@H](C)CO)C(=O)c2cc(NC(=O)Cc3cn(C)c4ccccc34)ccc2O[C@H]1CN(C)CC1CCCCC1 | 1 | 0 | 13 | -1 | 9
CC(=O)CC(=O)O[C@@H]1C=C[C@H](NC(=O)OC(C)(C)C)C1 | / | 0 | 29* | / | 15
S=C(SSC(=S)N1CCOCC1)N1CCOCC1 | -2 | 0 | 24* | / | 12
COc1ccc(S(=O)(=O)N2CCNCC2)cc1OC | -5 | / | -2 | / | 1
Cc1c(C(=O)NCCCN2CCOCC2)sc2nc(-c3ccccc3)cn12 | -2 | 0 | 87* | / | 3
CC1=NC(C)(C)Cc2c(C)cccc21 | 0 | 72* | 0 | -2 | 1
COC(=O)[C@H](Cc1ccccc1)N1CC2=C[C@H](C3CC3)n3c(=O)n(C)c(=O)n3[C@@H]2[C@H]1[C@H](O)Cc1ccccc1 | -1 | / | 13 | 1 | -2
COc1ccc(OCCOc2ccc(S(=O)(=O)N3CCCC3)cc2[N+](=O)[O-])cc1 | 27* | / | -11 | -1 | -2
Cn1cnc2c(N/N=C/c3cccs3)ncnc21 | 15* | / | -1 | 4 | /
